Biological target: T1, fMet-Leu-Phe receptor (Homo sapiens, UniProt P21462)
T1 sequence (P21462 whole entry): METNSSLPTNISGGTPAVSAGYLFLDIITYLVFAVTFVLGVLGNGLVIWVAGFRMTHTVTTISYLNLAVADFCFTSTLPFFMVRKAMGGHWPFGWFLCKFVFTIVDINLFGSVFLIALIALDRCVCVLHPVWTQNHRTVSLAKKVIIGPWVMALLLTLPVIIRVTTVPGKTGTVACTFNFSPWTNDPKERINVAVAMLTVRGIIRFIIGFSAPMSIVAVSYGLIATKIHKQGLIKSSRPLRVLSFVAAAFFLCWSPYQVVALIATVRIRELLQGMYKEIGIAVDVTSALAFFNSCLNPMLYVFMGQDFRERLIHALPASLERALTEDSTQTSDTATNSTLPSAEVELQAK
Assay: Biased agonist activity at human FPR1 expressed in FlpIn-CHO cells assessed as intracellular calcium mobilization by Fluo-4-AM dye based fluorescence assay
Outline: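 Agonist transduction coefficients (Log(τ/KA)) for each signaling output estimated with an extension of the Black-Leff operational model. Values normalized to a reference ligand and to Ca2+ mobilization as reference pathway, giving ΔLog(τ/KA) and Log(bias factors). Data are mean ± SEM of 4 independent experiments, each performed in duplicate.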

EC50: 891 nM
SMILES: CCCCC(C(=O)Nc1ccc(Cl)cc1)n1nc(C)cc(Cc2ccccc2OC)c1=O (stereo unspecified)
